One assay relates to CCRF-CEM. The experiment in a line: Cytotoxicity in rapidly proliferating CCRF-CEM cell lines after 72 hr exposure. Format: functional, Homo sapiens.
Assay [1] can be described thus: Inhibition of Phosphatidylinositol 3-kinase from bovine brain. More on the design: species or system Bos taurus. The procedure, abridged: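 Purified bovine brain PI 3-kinase with phosphatidylinositol as substrate. Lipid products extracted and separated by TLC with autoradiography. PI-3-P spots scraped and counted by liquid scintillation.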

In brackets after ≈: the same amount, converted by molar mass.

In the case of `COC[C@H]1OC(=O)c2coc3c2[C@@]1(C)C1=C(C3=O)[C@@H]2CCC(=O)[C@@]2(C)C[C@H]1OC(C)=O` [WORTMANNIN], the CT50 in the assay on CCRF-CEM amounted to 0.9 µg/mL. In assay [1], this compound had a concentration for half-maximal inhibition (IC50) of 1.8 ng/mL (≈ 4.2 nM).
In the case of `COC[C@H]1OC(=O)c2coc3c2[C@@]1(C)C1=C(C3=O)[C@@H]2CCC(=O)[C@@]2(C)C[C@H]1OC(=O)CCl`, the CT50 with CCRF-CEM was 0.7 µg/mL. In assay [1], this compound came in with an IC50 of 1.3 ng/mL (≈ 2.81 nM).
`CCC(=O)O[C@@H]1C[C@]2(C)C(OC(C)=O)CC[C@H]2C2=C1[C@]1(C)c3c(coc3C2=O)C(=O)O[C@@H]1COC` (some centres undefined) returned a CT50 in the assay with CCRF-CEM of 3.1 µg/mL. The same compound came in with an IC50 in assay [1] of 56.5 ng/mL (≈ 116 nM).
With `CCC(=O)O[C@@H]1C[C@]2(C)C(=O)CC[C@H]2C2=C1[C@]1(C)c3c(coc3C2=O)C(=O)O[C@@H]1COC`, the CT50 in the assay with CCRF-CEM came to 0.2 µg/mL. Also, in assay [1], the concentration for half-maximal inhibition (IC50) was 0.6 ng/mL (≈ 1.36 nM).
As for `CCCCC(=O)O[C@@H]1C[C@]2(C)C(=O)CC[C@H]2C2=C1[C@]1(C)c3c(coc3C2=O)C(=O)O[C@@H]1COC`, the CT50 with CCRF-CEM was determined as 0.8 µg/mL. The compound also had a concentration for half-maximal inhibition (IC50) in assay [1] of 1.2 ng/mL (≈ 2.55 nM).
In the assay on CCRF-CEM, `CCCC(=O)O[C@@H]1C[C@]2(C)C(=O)CC[C@H]2C2=C1[C@]1(C)c3c(coc3C2=O)C(=O)O[C@@H]1COC` displayed a CT50 of 0.3 µg/mL. Further, in assay [1], the IC50 is 0.4 ng/mL (≈ 0.876 nM).
On to `C=CC(=O)O[C@@H]1C[C@]2(C)C(=O)CC[C@H]2C2=C1[C@]1(C)c3c(coc3C2=O)C(=O)O[C@@H]1COC`, for which the CT50 with CCRF-CEM came to 0.4 µg/mL. Moreover, in assay [1], the IC50 was 0.95 ng/mL (≈ 2.16 nM).
As to `COC[C@H]1OC(=O)c2coc3c2[C@@]1(C)C1=C(C3=O)[C@@H]2CCC(=O)[C@@]2(C)C[C@H]1OC(=O)Cc1ccccc1`, in the assay with CCRF-CEM, the CT50 came to 1 µg/mL. Further, the IC50 in assay [1] stood at 1.53 ng/mL (≈ 3.03 nM).
In turn, `CCC(=O)O[C@@H]1C[C@]2(C)C(O)CC[C@H]2C2=C1[C@]1(C)c3c(coc3C2=O)C(=O)O[C@@H]1COC` (some centres undefined) came in with a CT50 in the assay with CCRF-CEM of 0.2 µg/mL. In assay [1], this compound yielded an IC50 of 0.38 ng/mL (≈ 0.855 nM).
For `COC[C@H]1OC(=O)c2coc3c2[C@@]1(C)C1=C(C3=O)[C@@H]2CCC(=O)[C@@]2(C)C[C@H]1O`, the CT50 in the assay with CCRF-CEM came out at 2 µg/mL. The same compound had an IC50 in assay [1] of 10 ng/mL (≈ 25.9 nM).
For `COC[C@H]1OC(=O)c2coc3c2[C@@]1(C)C1=C(C3=O)[C@@H]2CCC(=O)[C@@]2(C)C[C@H]1OC(=O)CC(C)C`, the CT50 in the assay on CCRF-CEM was 0.6 µg/mL. This compound yielded a half-maximal inhibitory concentration (IC50) in assay [1] of 1.16 ng/mL (≈ 2.47 nM).
Regarding `COC[C@H]1OC(=O)c2coc3c2[C@@]1(C)C1=C(C3=O)[C@@H]2CCC(=O)[C@@]2(C)CC1=O`, the CT50 with CCRF-CEM came to 2.8 µg/mL. In assay [1], this compound gave an IC50 of 1.6 ng/mL (≈ 4.16 nM).

Usually IC50 stands for the concentration at which inhibition is half-maximal.

The values above are taken from ChEMBL document CHEMBL1129056, “Synthesis and in vitro evaluation of new wortmannin esters: potent inhibitors of phosphatidylinositol 3-kinase” (J Med Chem, 1996).
